Compound activity as filed in PubChem.
MrgX1 PAM = human MrgX1 positive allosteric modulation, primary screen | Q96LB2 | MrgX1-HEK293, Fluo-4 calcium flux, FDSS; active compounds read high | B-score at 10 µM | 0.63% of 310,000 active | AID 588675;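 active = plate-corrected calcium response at least 3 library SD above typical, normal starting fluorescence, not activating the receptor alone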;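 also: compound read alongside a low EC10 to EC30 dose of BAM8-22 agonist; peak minus trough fluorescence over baseline measured at the second addition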
Target sequence (Q96LB2 whole entry, looked up): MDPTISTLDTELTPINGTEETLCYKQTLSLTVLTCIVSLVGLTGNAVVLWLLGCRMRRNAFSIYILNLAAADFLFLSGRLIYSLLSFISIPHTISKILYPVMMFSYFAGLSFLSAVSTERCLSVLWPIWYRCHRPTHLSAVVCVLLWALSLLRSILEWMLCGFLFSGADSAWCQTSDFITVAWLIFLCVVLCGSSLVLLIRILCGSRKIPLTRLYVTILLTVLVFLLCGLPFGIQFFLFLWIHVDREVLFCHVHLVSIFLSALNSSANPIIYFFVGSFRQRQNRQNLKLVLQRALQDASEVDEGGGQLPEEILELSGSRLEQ
RGS4 block = inhibitors of human RGS4. AID 463165. 0.45% of 310,000 active. HEK293 M3R/RGS4 inducible, Fluo-4 calcium flux; active compounds read high; triggered by carbachol at its EC20. B-score at 10 µM;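 active = B-score, a plate-corrected calcium signal, over three deviations above library mean, with baseline fluorescence within five deviations of library mean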;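 also: RGS4 expression induced by doxycycline in cells with stable M3 receptor; B-score is computed from the integrated fluorescence ratio over baseline after carbachol; higher B-score means a larger calcium signal and so more RGS4 inhibition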
MrgX1 agonist = activates human MrgX1 receptor signaling; B-score at 10 µM; Q96LB2; AID 588627; 0.44% of 310,000 active; MrgX1-HEK293 cells, Fluo-4 calcium fluorescence, agonist mode; active compounds read high;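 active = calcium response B-score plate-corrected fluorescence ratio at least 3 library SD, with starting fluorescence B-score inside 5 SD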
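Material – MrgX1-expressing HEK293 cells · Input – 15,000 cells seeded per well · Dosing – compound as first of three additions · Times – overnight seeding, then 1 h dark dye loading · Measured by – kinetic Fluo-4 NW fluorescence of intracellular calcium · Read-out – B-scored fluorescence response ratio · Benchmarks – positive and negative control wells on each plate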
RGS4 pot = potentiators or activators of RGS4; HEK293 M3R/inducible RGS4, carbachol calcium flux Fluo4; active compounds read low; B-score at 10 µM; 0.92% of 310,000 active; AID 463111;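 active = B-score of the integrated calcium signal more than 4 SD below the library mean, with starting fluorescence not abnormally high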;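 also: negative B-score means reduced calcium response which marks RGS4 activation or potentiation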
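Assay system: Inducible-RGS4 HEK293 cells carrying M3 receptor | Schedule: Compound preincubation 20 min at room temperature before agonist | Signal: Kinetic calcium fluorescence imaging with Fluo4-AM dye, 2 µM | Read-out basis: B score from integrated fluorescence ratio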
MrgX1 antagonist = human MrgX1 receptor antagonism, primary screen | Q96LB2 | MRGX1-HEK293 calcium flux, Fluo-4, BAM8-22 antagonism; active compounds read low | B-score at 10 µM | 1.3% of 310,000 active;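 active = calcium-response B-score plate-corrected more than 3 library SD below zero, starting fluorescence within 5 deviations, no agonist response on first addition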;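 also: peak minus trough fluorescence over baseline after final BAM8-22 challenge near maximal dose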
RGS4 activ val = RGS4 activation, validation assay. inhibition, % at 10 µM. 89% of 1,100 active. shares compounds with RGS4 pot. HEK293 M3R/RGS4 inducible, carbachol calcium flux Fluo4;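 active = inhibition above 3 SD of the buffer control wells, cut at about 41% in these data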;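 also: signal is the integrated peak-minus-minimum Fluo4 fluorescence over baseline ratio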
M3R Ca counter = RGS4 activator counter-screen hit in non-induced cells; shares compounds with RGS4 pot; HEK293 M3R non-induced RGS4, Fluo4 calcium flux; after carbachol challenge at its EC90; inhibition, % at 10 µM; 82% of 1,100 active; AID 602283;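 active = inhibition exceeding 3 SD of buffer-only control wells, cut at about 26% in these data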;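 also: percent drop in integrated peak-minus-baseline over baseline Fluo4 ratio after carbachol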
The depositor's hits bear a star; i = inactive; / = not tested or not shown. The list is not random: actives were taken first. Their share in the collection is about 3.5%.

SMILES | MrgX1 PAM | RGS4 block | MrgX1 agonist | RGS4 pot | MrgX1 antagonist | RGS4 activ val | M3R Ca counter
CCOC(=O)c1cnc2ccc(OCC)cc2c1N1CCN(c2ccccc2OC)CC1 | i | i | i | -9.1* | i | 93* | 93*
Brc1cccc(-c2cnco2)c1 | i | i | i | i | i | / | /
Cc1ccc(OCc2cc(C(=O)N3CCc4sccc4C3)no2)cc1C | i | i | i | -7.7* | i | 81* | 44*
CCC1=NN2C(=N)/C(=C\c3ccc(OCCOc4ccc(NC(C)=O)cc4)c(OC)c3)C(=O)N=C2S1 | i | i | i | i | i | / | /
COc1ccc(-n2c(O)c(/C=N/Nc3nc(C)cc(C)n3)c3ccccc3c2=O)cc1OC | i | i | i | i | i | / | /
CCOC(=O)c1c(NC(=O)CSc2nnnn2-c2ccc3c(c2)OCCO3)sc(C)c1C | i | i | i | -9.5* | i | 84* | 32*
CC(C)CCOCC(=O)Nc1cccc(C(=O)O)c1 | i | i | i | i | i | / | /
CCOC(=O)c1c(-c2ccccc2)oc2ccc(O)c(CN3CCN(C)CC3)c12 | i | i | i | -8.1* | i | 69* | 49*
Cc1cc(C)nc(NS(=O)(=O)c2ccc(NC(=O)CSc3ncn[nH]3)cc2)n1 | i | i | i | i | i | / | /
Cc1[nH]nc2c1C(c1ccc(F)cc1)C1=C(CC(C)(C)CC1=O)N2 (stereo not drawn) | i | i | i | -9.7* | i | 0 | 0
Cc1ccc(Cl)cc1N1CCN(C(=O)CCCn2c(=O)c3cccn3c3cccnc32)CC1 | i | i | i | -7.9* | i | 84* | 50*
CC1(C)CC(=O)C2=C(C1)OC(N)=C(C#N)C2c1ccccc1[N+](=O)[O-] (stereo not drawn) | i | i | i | -11* | i | 0 | 0
O=C(CSc1nc(-c2ccccc2)c(-c2ccccc2)[nH]1)N1CCN(S(=O)(=O)c2ccccc2)CC1 | i | i | i | i | i | / | /
Cc1ccc(OC(=O)CCC(=O)Nc2ccc(C)c(C)c2)cc1 | i | i | i | i | i | / | /
FC(F)(F)c1nc(-c2cccs2)ncc1-c1nnnn1-c1ccc(Cl)cc1 | i | i | i | -8.9* | i | 92* | 58*
O=C(Nc1nc(-c2ccc(Cl)s2)cs1)c1cccs1 | i | i | i | i | i | / | /
CCN(CC)CCC#CC(O)(c1ccccc1)c1ccccc1 | i | i | i | -8.1* | i | 93* | 89*
CSc1ccc(CN2CCC(Oc3cccc(C(=O)N4CCCC4)c3)CC2)cc1 | i | i | i | i | i | / | /
COc1cccc(OCCn2cc(C(=O)c3ccco3)c3ccccc32)c1 | i | i | i | -11* | i | 90* | 50*
Cc1cccc(C)c1C(=NCCCN(C)C)c1ccccc1 | i | i | i | -9.4* | i | 92* | 80*
CCCc1ncc(C(O)(c2ccccc2)c2ccccc2)n1C | i | i | i | -12* | i | 93* | 81*
S=C(NCCN(C1CCCCC1)C1CCCC1)Nc1cccc(Cl)c1 | i | i | i | -7.9* | i | 62* | 84*
CN(CC1CCCN(CCc2cccc(C(F)(F)F)c2)C1)C(=O)c1cc2ccccc2o1 (stereo not drawn) | / | i | / | -12* | / | 92* | 74*
CSCCCNC(=S)Nc1cccc(S(=O)(=O)NC2=NCCC2)c1 | i | i | i | i | i | / | /
Cc1cc(=O)n(C(NC(=O)c2ccccc2)C(=O)c2ccccc2)cn1 (stereo not drawn) | i | i | i | -9.2* | i | 0 | 0
CCOC(=O)c1c(NC(C)=O)sc2c(OCCN(CC)CC)c(Br)ccc12 | i | i | i | -10* | i | 90* | 39*
O=C(OCC(=O)N1CCc2ccccc21)c1c2c(nc3ccccc13)CCCC2 | i | i | i | -9.1* | i | 80* | 84*
